Laboratory results published in ChEMBL document CHEMBL1151773, “Synthesis and biological evaluation of amide derivatives of (5,6-dimethoxy-2,3-dihydro-1H-inden-1-yl)acetic acid as anti-inflammatory agents with reduced gastrointestinal ulcerogenecity” (Eur J Med Chem, 2008).

Tests used:
Rattus norvegicus [1] = test: Antipyretic activity in Wistar rat assessed as change in LPS-induced rectal temperature at 100 mg/kg, po administered 30 mins before LPS challenge after 1 hr; type: functional
In short: (§1)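 Adult female Wistar rats, 170±20 g, fasted 24 h, dosed orally at 09:00; 30 min later E. coli 0111:B4 phenol-extracted LPS in apyrogenic saline given i.p. Rectal temperature by telethermometer probe just before and 1–7 h hourly after LPS; temperature index calculated from these readings. n = 6.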

Rattus norvegicus [2] = test: Antiinflammatory activity in Wistar rat assessed as inhibition of carrageenan-induced hind paw edema volume at 100 mg/kg, po administered 60 mins before carrageenan challenge after 4 hrs relative to control; type: functional
Rattus norvegicus [3] = test: Antiarthritic activity in Albino rat assessed as inhibition of Freund's complete adjuvant-induced paw volume at 100 mg/kg, po administered for 14 days daily once starting a day before adjuvant challenge measured on day 8; type: functional
In short: (§2)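 Female albino rats, 160±10 g, six per group, dosed orally once daily for 14 days starting the day before 0.1 ml Freund's complete adjuvant into the right hind paw subplantar surface. Both hind paw volumes, measured up to a mark at the lateral malleolus, taken before and daily after adjuvant.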

Rattus norvegicus [4] = test: Antipyretic activity in Wistar rat assessed as change in LPS-induced rectal temperature at 100 mg/kg, po administered 30 mins before LPS challenge after 4 hrs; type: functional; in short: as §1
Rattus norvegicus [5] = test: Antipyretic activity in Wistar rat assessed as change in LPS-induced rectal temperature at 100 mg/kg, po administered 30 mins before LPS challenge after 5 hrs; type: functional; in short: as §1
Rattus norvegicus [6] = test: Antipyretic activity in Wistar rat assessed as change in LPS-induced rectal temperature at 100 mg/kg, po administered 30 mins before LPS challenge after 7 hrs; type: functional; in short: as §1
Rattus norvegicus [7] = test: Toxicity in Wistar rat assessed as mortality at up to 1000 mg/kg, po after 24 hrs; type: organism-based; design: dose 1000 mg/kg, route oral; settings: in vivo
Rattus norvegicus [8] = test: Gastrointestinal toxicity in Wistar rat assessed as ulcer index at 100 mg/kg, po after 14 days; type: organism-based; design: dose 100 mg/kg, route oral; settings: in vivo, 336 h
In short: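 Gastric mucosa examined for ulceration at post-mortem of female albino rats sacrificed at the end of the 14-day once-daily oral dosing in the Freund's adjuvant arthritis study; ulcer index scored per animal. Mean ± SEM, n = 6.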

Rattus norvegicus [9] = test: Antiinflammatory activity in Wistar rat assessed as inhibition of carrageenan-induced hind paw edema volume at 100 mg/kg, po administered 60 mins before carrageenan challenge after 3 hrs relative to control; type: functional
Rattus norvegicus [10] = test: Antiinflammatory activity in Wistar rat assessed as inhibition of carrageenan-induced hind paw edema volume at 100 mg/kg, po administered 60 mins before carrageenan challenge after 24 hrs relative to control; type: functional
Mus musculus = test: Analgesic activity in Swiss albino mouse assessed as inhibition of acetic acid-induced writhing at 100 mg/kg, po administered 60 mins before acetic acid challenge after 5 to 15 mins relative to control; type: functional
In short: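 Female Swiss albino mice, 20±5 g, fasted overnight with free water access, dosed orally; 1 h later injected i.p. with 1% v/v acetic acid at 0.1 ml/10 g. Writhes (full hind-limb extension) counted for 15 min, starting 5 min after injection; only animals giving 20 or more writhes used. % inhibition = 100(1−Wt/Wc) vs control group mean; six animals per group.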

Rattus norvegicus [11] = test: Antiinflammatory activity in Wistar rat assessed as inhibition of carrageenan-induced hind paw edema volume at 100 mg/kg, po administered 60 mins before carrageenan challenge after 6 hrs relative to control; type: functional
Rattus norvegicus [12] = test: Antiinflammatory activity in […] 50 mg/kg, ip pretreated Wistar rat assessed as inhibition of carrageenan-induced hind paw edema volume at 100 mg/kg, po administered 60 mins before carrageenan challenge measured after 4 hrs; type: functional
In short: (§3)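 Rats pretreated with SKF-525A 50 mg/kg i.p.; 1 h later oral dose at 100 mg/kg. 1 h after dosing, 0.1 ml of 1% carrageenan given subplantar into the right hind paw.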

Rattus norvegicus [13] = test: Antiinflammatory activity in […] 50 mg/kg, ip pretreated Wistar rat assessed as inhibition carrageenan-induced hind paw edema volume at 100 mg/kg, po administered 60 mins before carrageenan challenge measured after 1 hr; type: functional; in short: as §3
Rattus norvegicus [14] = test: Antiinflammatory activity in […] 50 mg/kg, ip pretreated Wistar rat assessed as inhibition of carrageenan-induced hind paw edema volume at 100 mg/kg, po administered 60 mins before carrageenan challenge measured after 3 hrs; type: functional; in short: as §3
Rattus norvegicus [15] = test: Antiarthritic activity in Albino rat assessed as inhibition of Freund's complete adjuvant-induced paw volume at 100 mg/kg, po administered for 14 days daily once starting a day before adjuvant challenge measured on day 13; type: functional; in short: as §2
Rattus norvegicus [16] = test: Antipyretic activity in Wistar rat assessed as change in LPS-induced rectal temperature at 100 mg/kg, po administered 30 mins before LPS challenge after 3 hrs; type: functional; in short: as §1
Rattus norvegicus [17] = test: Antiinflammatory activity in po dosed Wistar rat assessed as inhibition of carrageenan-induced hind paw edema volume administered 60 mins before carrageenan challenge; type: functional
Rattus norvegicus [18] = test: Antiarthritic activity in Freund's complete adjuvant challenged Albino rat model assessed as change in body weight at 100 mg/kg, po administered for 14 days daily once starting a day before adjuvant challenge; type: functional; settings: 336 h, read-out: INH
Rattus norvegicus [19] = test: Antiinflammatory activity in Wistar rat assessed as inhibition of carrageenan-induced hind paw edema volume at 100 mg/kg, po administered 60 mins before carrageenan challenge after 1 hr relative to control; type: functional
Rattus norvegicus [20] = test: Antiarthritic activity in Albino rat assessed as inhibition of Freund's complete adjuvant-induced paw volume at 100 mg/kg, po administered for 14 days daily once starting a day before adjuvant challenge measured on day 3; type: functional; in short: as §2
Rattus norvegicus [21] = test: Antiinflammatory activity in […] 50 mg/kg, ip pretreated Wistar rat assessed as inhibition of carrageenan-induced hind paw edema volume at 100 mg/kg, po administered 60 mins before carrageenan challenge measured after 24 hrs; type: functional; in short: as §3
Rattus norvegicus [22] = test: Antiinflammatory activity in […] 50 mg/kg, ip pretreated Wistar rat assessed as inhibition carrageenan-induced hind paw edema volume at 100 mg/kg, po administered 60 mins before carrageenan challenge measured after 2 hrs; type: functional; in short: as §3
Rattus norvegicus [23] = test: Antiinflammatory activity in Wistar rat assessed as inhibition of carrageenan-induced hind paw edema volume at 100 mg/kg, po administered 60 mins before carrageenan challenge after 2 hrs relative to control; type: functional
Rattus norvegicus [24] = test: Antipyretic activity in Wistar rat assessed as change in LPS-induced rectal temperature at 100 mg/kg, po administered 30 mins before LPS challenge after 2 hrs; type: functional; in short: as §1
Rattus norvegicus [25] = test: Antiinflammatory activity in […] 50 mg/kg, ip pretreated Wistar rat assessed as inhibition of carrageenan-induced hind paw edema volume at 100 mg/kg, po administered 60 mins before carrageenan challenge measured after 6 hrs; type: functional; in short: as §3
Rattus norvegicus [26] = test: Gastrointestinal toxicity in Wistar rat assessed as ulcer index at 100 mg/kg, po after 6 hrs; type: organism-based; design: dose 100 mg/kg, route oral; settings: in vivo
In short: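 Female Wistar rats, 175±25 g, fasted 24 h, dosed orally once; sacrificed 6 h later by cervical dislocation. Stomach opened along greater curvature, saline-washed, mucosa inspected with a hand lens. Lesions graded I (edema/hyperemia/petechiae), II (hemorrhagic lesions with small erosions), III (deep ulcers); UI = nI + 2nII + 3nIII. Mean ± SEM, n = 6.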

Rattus norvegicus [27] = test: Antipyretic activity in Wistar rat assessed as change in LPS-induced rectal temperature at 100 mg/kg, po administered 30 mins before LPS challenge after 6 hrs; type: functional; in short: as §1

`CCCCCCNC(=O)CC1CCc2cc(OC)c(OC)cc21` (stereo not drawn) gave an Activity (Rattus norvegicus [1]) of -0.56 °C, an inhibition in vivo at 100 mg/kg (Rattus norvegicus [2]) of 39.1% and an inhibition in vivo at 100 mg/kg (Rattus norvegicus [3]) of 28.8%. For the same compound, the Activity (Rattus norvegicus [4]) was 0.11 °C, the Activity (Rattus norvegicus [5]) was 0.38 °C and the Activity (Rattus norvegicus [6]) was 0.54 °C. For the same compound, the Activity (Rattus norvegicus [7]) was “Non-toxic”, the UI (Rattus norvegicus [8]) was 0 and the inhibition in vivo at 100 mg/kg (Rattus norvegicus [9]) was 40.6%. For the same compound, the inhibition in vivo at 100 mg/kg (Rattus norvegicus [10]) was 43.3%, the inhibition in vivo at 100 mg/kg (Mus musculus) was 82.2% and the inhibition in vivo at 100 mg/kg (Rattus norvegicus [11]) was 39.8%. For the same compound, the “inhibition (INH)” value (Rattus norvegicus [12]) was 38.6%, the “inhibition (INH)” value (Rattus norvegicus [13]) was 52.38% and the “inhibition (INH)” value (Rattus norvegicus [14]) was 43.08%. The inhibition in vivo at 100 mg/kg (Rattus norvegicus [15]) was 39.4%, the Activity (Rattus norvegicus [16]) was -0.23 °C and the ED30 (Rattus norvegicus [17]) was 24 mg/kg. The inhibition in vivo at 100 mg/kg (Rattus norvegicus [18]) was 7.64 g, the inhibition in vivo at 100 mg/kg (Rattus norvegicus [19]) was 46.9% and the inhibition in vivo at 100 mg/kg (Rattus norvegicus [20]) was 31.2%. For the same compound, the “inhibition (INH)” value (Rattus norvegicus [21]) was 45.45%, the “inhibition (INH)” value (Rattus norvegicus [22]) was 36.58% and the inhibition in vivo at 100 mg/kg (Rattus norvegicus [23]) was 31%. The Activity (Rattus norvegicus [24]) was -0.94 °C, the “inhibition (INH)” value (Rattus norvegicus [25]) was 40.42% and the UI (Rattus norvegicus [26]) was 0. For the same compound, the Activity (Rattus norvegicus [27]) was 0.53 °C.
